# Assay results of several laboratories.
# Protocols differ between the studies behind these lines.
# Observed: cell growth or viability
Structure (SMILES),cell line,assay,conditions,quantity,result
COc1ccc2/c(=N/c3ccccc3NC(=O)CN)cc(-c3ccc4c(c3)OCCO4)oc2c1,A549,CCK-8,1 µM,inhibition,0.19%
CCCCCCCCCCCCCCCCCCOCC(COP(=O)([O-])OCC[N+](C)(C)C)OC (stereo not drawn),NCI-H522,SRB,10 µM,inhibition,27%
NCC(=O)Nc1ccccc1/N=c1\cc(-c2ccc3c(c2)OCCO3)oc2ccccc12,A549,CCK-8,1 µM,inhibition,-0.04%
CCCCCCCCCCCCCCCCCCOc1ccc(CC(=O)OCC[N+](CC)(CC)CC)cc1,NCI-H522,SRB,10 µM,inhibition,26.6%
Cc1nc(NC(=O)N2CCC[C@H]2C(N)=O)sc1-c1ccnc(C(C)(C)C(F)(F)F)c1,NCI-H1048,ATP luminescence,5 days,EC50,0.611 µM
Cc1n[nH]c2ccc3nc(-c4ccc(C(=O)NCCN(C)C)cc4F)c4c(c3c12)CCCCC4,EOL1,,72 h,GI50,0.072 µM
CCC/C(=C\C1=C(OC)C(=O)c2ccccc2C1=O)C(=O)N(CC)CC,HUVEC,resazurin,48 h,GI50,2.7 µM
Oc1cccc(-c2nc(N3CCOCC3)c3oc4ncccc4c3n2)c1,A549,CCK-8,1 µM,inhibition,20.4%
COc1ccc(C=NNC(=O)c2nc3ccccc3s2)cc1O,PC-3,MTT,"100 µM, 48 h",cell death,25.1%
CCCCCCCCCCCCCCCCCCOc1ccccc1CC(=O)OCC[N+](CC)(CC)CC,NCI-H522,SRB,10 µM,inhibition,89.5%
Cc1nc(Nc2ncc(C(=O)Nc3c(C)cccc3Cl)s2)cc(N2CC[C@H](O)C2)n1,WSU-NHL,ATP luminescence,"10 µM, 72 h",inhibition,91%
NC(=O)C1CCCN1C(=O)Nc1ccccc1/N=c1\cc(-c2ccc3c(c2)OCCO3)oc2cc(F)ccc12 (stereo not drawn),A549,CCK-8,1 µM,inhibition,-1.31%
CCCCCCCCCCCCCCCCCCOc1ccc(CC(=O)OCC[N+]2(C)CCCC2)cc1,NCI-H522,SRB,10 µM,inhibition,3.23%
CN(C)CCNC(=O)c1ccc(-c2nc3ccc4[nH]ncc4c3c3c2CCCCC3)cc1,EOL1,,72 h,GI50,0.143 µM
CCCCCCCCCCCCCCCCCCOc1ccc(CC(=O)OCC[N+](C)(C)C)cc1,NCI-H522,SRB,10 µM,inhibition,4.28%
COc1cc(C=NNC(=O)c2nc3ccccc3s2)ccc1O,PC-3,MTT,"100 µM, 48 h",cell death,29.4%
CCCCCCCCCCCCCCCCCCOc1cccc(CC(=O)OCC[N+](CC)(CC)CC)c1,NCI-H522,SRB,10 µM,inhibition,61.5%
CN(C)CCNC(=O)c1ccc(-c2nc3ccc4[nH]ncc4c3c3c2CCCCC3)c(F)c1,EOL1,,72 h,GI50,0.052 µM
NCCC(=O)Nc1ccccc1/N=c1\cc(-c2ccc3c(c2)OCCO3)oc2cc(F)ccc12,A549,CCK-8,1 µM,inhibition,-8.9%
CCCS(=O)(=O)Oc1cc(C=NNC(=O)c2nc3ccccc3s2)ccc1OC,PC-3,MTT,"100 µM, 48 h",cell death,33%
Cc1n[nH]c2ccc3nc(-c4ccc(C(=O)NCCN(C)C)cc4)c4c(c3c12)CCCCC4,EOL1,,72 h,GI50,0.107 µM
CCCCCCCCCCCCCCCCCCOc1ccc(CC(=O)OCCC[N+](C)(C)C)cc1,NCI-H522,SRB,10 µM,inhibition,21.6%
Cc1n[nH]c2ccc3nc(-c4ccc(C(=O)NCCN(C)C)cc4)c4c(c3c12)CCCC4,EOL1,,72 h,GI50,0.037 µM
C=C(NC(=O)C(=C)NC(=O)c1csc(C2=N[C@@H]3c4csc(n4)[C@H]4NC(=O)c5csc(n5)[C@H]([C@](C)(O)[C@@H](C)O)NC(=O)[C@H]5CSC(=N5)/C(=C/C)NC(=O)[C@H]([C@@H](C)O)NC(=O)c5csc(n5)[C@]3(CC2)NC(=O)[C@H](C)NC(=O)C(=C)NC(=O)[C@H](C)NC(=O)[C@H]([C@@H](C)CC)N[C@@H]2C=Cc3c([C@H](C)O)cc(nc3[C@H]2O)C(=O)O[C@@H]4C)n1)C(N)=O,PC-3,,,EC50,54.6 µM
